Here are results for 7 compounds from ChEMBL document CHEMBL1949566 (Bioorg Med Chem Lett, 2012).

The first test concerns the target T1, Type-1 angiotensin II receptor (Oryctolagus cuniculus, UniProt P34976).
T1 sequence (P34976 whole entry): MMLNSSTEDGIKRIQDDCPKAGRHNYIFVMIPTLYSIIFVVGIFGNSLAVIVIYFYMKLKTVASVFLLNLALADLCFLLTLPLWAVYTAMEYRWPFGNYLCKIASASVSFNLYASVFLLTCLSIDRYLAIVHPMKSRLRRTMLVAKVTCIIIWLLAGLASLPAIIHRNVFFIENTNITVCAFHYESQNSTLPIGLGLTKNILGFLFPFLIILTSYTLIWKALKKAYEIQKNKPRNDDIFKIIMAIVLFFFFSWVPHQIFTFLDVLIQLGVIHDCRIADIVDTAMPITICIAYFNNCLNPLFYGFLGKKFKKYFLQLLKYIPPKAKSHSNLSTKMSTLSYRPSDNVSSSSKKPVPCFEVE
Nature of the test: Antagonist activity at angiotensin 2 receptor type 1 in New Zealand White rabbit descending thoracic aorta rings assessed as inhibition of angiotensin 2-induced contraction preincubated for 30 mins prior angiotensin 2 challenge. In kind it is functional, tissue-based. The essentials: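 Aortic rings held at 2 g resting tension and equilibrated 60 min with repeated washing in Krebs bicarbonate solution. Responsiveness was checked with AngII, then a control cumulative AngII concentration–contractile response curve was run. After washout, test substance was incubated 30 min and a second AngII curve obtained.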
A word on the IC50: it is the concentration that gives 50% inhibition. With `CCCCc1nc(C)c(CC(=S)N(C)C)c(=O)n1Cc1ccc(-c2ccccc2-c2nnn[nH]2)cc1`, the IC50 worked out at 0.42 nM.

With `CCCCc1nc(C)c(CCC(=O)N2CC(C)OC(C)C2)c(=O)n1Cc1ccc(-c2ccccc2-c2nnn[nH]2)cc1` (centres undefined), the half-inhibitory concentration (IC50) was found to be 13.1 nM.

For the compound `CCCCc1nc(C)c(CC(=O)N(CC)CC)c(=O)n1Cc1ccc(-c2ccccc2-c2nnn[nH]2)cc1`, the IC50 worked out at 30.8 nM.

As for `CCCCc1nc(C)c(CC(=O)N2CC(C)OC(C)C2)c(=O)n1Cc1ccc(-c2ccccc2-c2nnn[nH]2)cc1` (centres undefined), the IC50 came out at 1.03 nM.

On to `CCCCc1nc(C)c(CCC(=O)OCC)c(=O)n1Cc1ccc(-c2ccccc2-c2nnn[nH]2)cc1`, for which the IC50 worked out at 2.51 nM.

Turning to `CCCc1nc(C)c(CC(=O)N(CC)CC)c(=O)n1Cc1ccc(-c2ccccc2-c2nnn[nH]2)cc1`, the IC50 stood at 4.69 nM.

Consider `CCCCc1nc(C)c(CC(=S)N2CCCCCC2)c(=O)n1Cc1ccc(-c2ccccc2-c2nnn[nH]2)cc1`, for which the IC50 stood at 6.11 nM.

Target in another test: not listed separately
Put plainly: Displacement of [125I]angiotensin 2 from angiotensin 2 receptor type 1 in Sprague-Dawley rat adrenal cortex membranes after 60 mins by gamma counting. In kind it is cell membranes, Membrane. The essentials: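 Adrenal cortex membranes came from male Sprague–Dawley rats (200–250 g); the pellet was taken by differential centrifugation up to 100,000 g. Membranes (60–70 µg protein/assay) were suspended in 50 mM Tris–HCl, 10 mM MgCl2, 0.25% BSA, pH 7.4, with [125I]AngII (0.05 nM) and test compound (3×10^-12 to 10^-6 M, DMSO). Incubation ran 60 min at 25 °C and ended by GF/B filtration. IC50 is 50% inhibition of binding.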
In turn, `CCCCc1nc(C)c(CC(=S)N(C)C)c(=O)n1Cc1ccc(-c2ccccc2-c2nnn[nH]2)cc1` returned an IC50 of 0.13 nM.

Regarding `CCCCc1nc(C)c(CCC(=O)N2CC(C)OC(C)C2)c(=O)n1Cc1ccc(-c2ccccc2-c2nnn[nH]2)cc1` (centres undefined), the half-maximal inhibitory concentration (IC50) turned out to be 72.6 nM.

Compound `CCCCc1nc(C)c(CC(=O)N2CC(C)OC(C)C2)c(=O)n1Cc1ccc(-c2ccccc2-c2nnn[nH]2)cc1` (centres undefined) came in with an IC50 of 24 nM.

`CCCCc1nc(C)c(CCC(=O)OCC)c(=O)n1Cc1ccc(-c2ccccc2-c2nnn[nH]2)cc1` yielded a 50% inhibitory concentration (IC50) of 131 nM.

`CCCCc1nc(C)c(CC(=S)N2CCCCCC2)c(=O)n1Cc1ccc(-c2ccccc2-c2nnn[nH]2)cc1` returned an IC50 of 8.04 nM.

For another test, the system named is Rattus norvegicus. Nature of the test: Antihypertensive activity in iv dosed pithed rat model assessed as inhibition of angiotensin 2-induced pressor response by gould pressure transducer-coupled grass polygraphy. In kind it is functional. In a few lines: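 Pithed rats had blood pressure recorded by an arterial catheter to a pressure transducer/polygraph. After about 60 min of stabilization, AngII (100 ng/kg iv) was given three times at 15 min intervals to set a basal pressor response. Compound was then given iv, followed by AngII 100 ng/kg iv. ED50 for 50% inhibition of maximal pressor response came from the dose–pressure curve.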
In general, ED50 refers to the midpoint of the dose-response relation. On to `CCCCc1nc(C)c(CC(=S)N(C)C)c(=O)n1Cc1ccc(-c2ccccc2-c2nnn[nH]2)cc1`, for which the ED50 came out at 0.018 mg/kg.

Turning to `CCCCc1nc(C)c(CCC(=O)N2CC(C)OC(C)C2)c(=O)n1Cc1ccc(-c2ccccc2-c2nnn[nH]2)cc1` (centres undefined), the 50% effective dose (ED50) came out at 0.228 mg/kg.

As to `CCCCc1nc(C)c(CC(=O)N(CC)CC)c(=O)n1Cc1ccc(-c2ccccc2-c2nnn[nH]2)cc1`, the ED50 came to 0.089 mg/kg.

Take `CCCCc1nc(C)c(CC(=O)N2CC(C)OC(C)C2)c(=O)n1Cc1ccc(-c2ccccc2-c2nnn[nH]2)cc1` (centres undefined): the ED50 came to 0.029 mg/kg.

Consider `CCCCc1nc(C)c(CCC(=O)OCC)c(=O)n1Cc1ccc(-c2ccccc2-c2nnn[nH]2)cc1`, for which the median effective dose (ED50) amounted to 0.066 mg/kg.

As to `CCCCc1nc(C)c(CC(=S)N2CCCCCC2)c(=O)n1Cc1ccc(-c2ccccc2-c2nnn[nH]2)cc1`, the ED50 was determined as 0.034 mg/kg.

The test system of another test is Rattus norvegicus. Put plainly: Ratio of losartan ED50 to compound ED50 for antihypertensive activity in iv dosed pithed rat model assessed as inhibition of angiotensin 2-induced pressor response. In kind it is functional.
On to `CCCCc1nc(C)c(CC(=S)N(C)C)c(=O)n1Cc1ccc(-c2ccccc2-c2nnn[nH]2)cc1`, for which the “Ratio ED50” value stood at 19.
